Published values pooled from the literature.
Compare with care: the assays were run in different laboratories.
Target: Serine/threonine-protein kinase 25 (STK25, Homo sapiens, UniProt O00506)

With `N[C@H]1CCN(c2nccc(-c3cnn4ncccc34)n2)C1` the remaining binding was 100% (binding; 1 µM).
`CCCCN(CCCC)C(=O)CN1C[C@H](c2cc(OC)c3c(c2)OCO3)[C@@H](C(=O)O)[C@@H]1CC(C)(C)CCC` has a remaining binding of 100% (cell-free assay, competition with immobilised ligand; 1 µM).
With `COc1ncc2cc3ccccc3nc2c1C#N` the remaining binding was 100% (cell-free assay, competition with immobilised ligand; 5 µM).
For `O=C(c1ccc(Nc2nccc(-c3cc4ccccc4s3)n2)cc1)N1CCC(N2CCCC2)CC1`, the remaining binding was 22% (binding, competition with immobilised ligand; 1 µM).
`C[C@@H](c1ccc(-n2cnc3c(N)ncnc32)cc1)N1CCc2nn(C)c(Cc3ccccc3)c2C1=O` has a remaining binding of 86% (binding, competition with immobilised ligand; 0.1 µM).
`COc1ccnn2ncc(-c3ccnc(N(C)C)n3)c12` gave a remaining binding of 100% (binding; 1 µM).
With `CC1=C(C#N)[C@@H](c2ccc3[nH]nc(C)c3c2)C(C#N)=C(c2ccc(Cl)cc2)N1` the remaining binding was 100% (cell-free assay, competition with immobilised ligand; 1 µM).
`CCN1CCN(Cc2ccc(C(=O)Nc3ccc(C)c(Oc4ccc5c(c4)CC(=O)N5)c3)cc2C(F)(F)F)CC1` gave a remaining binding of 100% (binding, competition with immobilised ligand; 1 µM).
With `C[C@@H]1CCN(c2nccc(-c3cnn4ncccc34)n2)C1` the remaining binding was 100% (binding; 1 µM).
For `CNC(=O)[C@@H]1CC[C@@H](n2c(-c3ccc4cnccc4c3)nc3ccc(C(=O)NCc4cccc(C(N)=O)c4)cc32)C1`, the remaining binding was 100% (binding, competition with immobilised ligand; 1 µM).
The remaining binding of `N#CC1(c2ccccn2)CCN(Cc2cc(C(=O)N3CCCC3)c(=O)n3ccccc23)CC1` is reported as 97% (cell-free assay, competition with immobilised ligand; 1 µM).
`CN(c1nccc(-c2cnn3ncccc23)n1)C1CC1` gave a remaining binding of 100% (binding; 1 µM).
`CNC(=O)Nc1ccc2c(c1)CC[C@@]21OC(=O)N(CC(=O)N(Cc2ccc(F)cc2)[C@@H](C)C(F)(F)F)C1=O` has a remaining binding of 99% (cell-free assay, competition with immobilised ligand; 1 µM).
With `O=C(NCCCN1CCOCC1)c1ccc(Nc2ncc(Cl)c(-c3ccc(Cl)s3)n2)cc1` the remaining binding was 89% (binding, competition with immobilised ligand; 1 µM).
The remaining binding of `c1cnn2ncc(-c3ccnc(N4CCC45COC5)n3)c2c1` is reported as 100% (binding; 1 µM).
`CN([C@@H]1CCc2c(CC(=O)O)c3cc(S(C)(=O)=O)ccc3n2C1)S(=O)(=O)c1ccc(F)cc1` has a remaining binding of 100% (cell-free assay, competition with immobilised ligand; 1 µM).
For `F[C@@H]1CCN(c2nccc(-c3cnn4ncccc34)n2)C1`, the remaining binding was 100% (binding; 1 µM).
With `O=C(Nc1c[nH]nc1C(=O)NC1CCNCC1)c1cc(F)cc(F)c1` the remaining binding was 85% (binding, competition with immobilised ligand; 1 µM).
`Cc1cnc(Nc2ccc(C(=O)N3CCC(N4CCCC4)CC3)cc2)nc1-c1cc2ccccc2s1` gave a remaining binding of 21% (binding, competition with immobilised ligand; 1 µM).
With `CCS(=O)(=O)c1cc2cc(C[C@@](O)(CC(C)(C)c3ccc(F)cc3C(N)=O)C(F)(F)F)[nH]c2cn1` the remaining binding was 87% (cell-free assay, competition with immobilised ligand; 1 µM).
